# Activity calls are given as the source filed them. The rule behind the calls is not given here.
# Key:
# Botrytis cinerea [1] = test: Antifungal activity against Botryotinia fuckeliana assessed as growth inhibition at 200 ug/plug; type: functional
# Procedure, shortened: (§1)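 Plugs cut from actively growing colony margins (L. maculans UWA P11 grown on V8 agar; B. cinerea and P. cinnamomi kept on PDA) were placed centrally on one-fifth strength PDA plates. Purified compound dissolved in filter-sterilized EtOAc was applied on top of each plug and the solvent evaporated; a solvent-only control was included. Colony diameter (mm) was measured daily. Three replicates per treatment; experiment run twice.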
# Phytophthora cinnamomi [2] = test: Antifungal activity against Phytophthora cinnamomi assessed as growth inhibition at 200 ug/plug; type: functional; procedure, shortened: as §1
# Plenodomus lingam [3] = test: Antifungal activity against Leptosphaeria maculans isolate UWA P11 assessed as growth inhibition at 200 ug/plug; type: functional; procedure, shortened: as §1
# Plenodomus lingam [4] = test: Antifungal activity against Leptosphaeria maculans isolate UWA P11 assessed as growth inhibition at 1 to 100 ug/plug; type: functional
# Phytophthora cinnamomi [5] = test: Antifungal activity against Phytophthora cinnamomi assessed as growth inhibition at 1 to 100 ug/plug; type: functional
# Phytophthora cinnamomi [6] = test: Antifungal activity against Phytophthora cinnamomi assessed as growth inhibition at 1 to 10 ug/plug; type: functional, organism-based; procedure, shortened: as §1
# Botrytis cinerea [7] = test: Antifungal activity against Botryotinia fuckeliana assessed as growth inhibition at 1 to 10 ug/plug; type: functional, organism-based; procedure, shortened: as §1
# Plenodomus lingam [8] = test: Antifungal activity against Leptosphaeria maculans isolate UWA P11 assessed as growth inhibition at 0.01 to 200 ug/plug; type: functional, organism-based; procedure, shortened: as §1
# Botrytis cinerea [9] = test: Antifungal activity against Botryotinia fuckeliana assessed as growth inhibition at 0.01 to 200 ug/plug; type: functional, organism-based; procedure, shortened: as §1
# Phytophthora cinnamomi [10] = test: Antifungal activity against Phytophthora cinnamomi assessed as growth inhibition at 0.01 to 200 ug/plug; type: functional, organism-based; procedure, shortened: as §1
# Plenodomus lingam [11] = test: Antifungal activity against Leptosphaeria maculans isolate UWA P11 assessed as growth inhibition at 100 ug/plug; type: functional, organism-based; procedure, shortened: as §1
# Phytophthora cinnamomi [12] = test: Antifungal activity against Phytophthora cinnamomi assessed as growth inhibition at 100 ug/plug; type: functional, organism-based; procedure, shortened: as §1
smiles,measurement,setting,value
C/C=C/C=C/CC1=C(CC(C)O)C(=O)OC1 (stereo not given) [HARZIANOLIDE],growth inhibition (GI),Botrytis cinerea [1],<25%
same,growth inhibition (GI),Phytophthora cinnamomi [2],<25%
same,growth inhibition (GI),Plenodomus lingam [3],<25%
C/C=C/CC(C)C(=O)c1c(O)c(OC)c(OC)[nH]c1=O (stereo not given) [HARZIANOPYRIDONE],growth inhibition (GI),Plenodomus lingam [4],100%
same,growth inhibition (GI),Phytophthora cinnamomi [5],100%
C/C=C/C=C/C1=CC2=CC(=O)[C@](C)(OC(=O)[C@H](C)O)C(=O)C2=CO1,growth inhibition (GI),Phytophthora cinnamomi [6],Active
same,growth inhibition (GI),Botrytis cinerea [7],Active
Cc1cc(O)c2c(c1)C(=O)c1cccc(O)c1C2=O,growth inhibition (GI),Plenodomus lingam [8],inactive
same,growth inhibition (GI),Botrytis cinerea [9],inactive
same,growth inhibition (GI),Phytophthora cinnamomi [10],inactive
C/C=C/C=C/CC1=C(CC(C)=O)C(=O)OC1,growth inhibition (GI),Plenodomus lingam [11],Active
same,growth inhibition (GI),Phytophthora cinnamomi [12],Active
Cc1cc(O)c2c(c1)C(=O)c1ccccc1C2=O,growth inhibition (GI),Plenodomus lingam [8],inactive
same,growth inhibition (GI),Botrytis cinerea [9],inactive
same,growth inhibition (GI),Phytophthora cinnamomi [10],inactive

# Source: ChEMBL document CHEMBL3046508, “Factors affecting the production of Trichoderma harzianum secondary metabolites during the interaction with different plant pathogens” (2009)
